Measurements as given in ChEMBL document CHEMBL1143425, “Paradoxical growth effect of caspofungin observed on biofilms and planktonic cells of five different Candida species” (2007).
Converted amounts (≈) assume the structure as drawn. The source made the active and inactive calls.

What was measured:
[1] = test system: Candida orthopsilosis; assay: Effect on morphology in Candida orthopsilosis grown as biofilm assessed as inhibition of hyphae and pseudohyphae at 32 ug/ml after 48 hrs; format: functional, organism-based
Outline: (§1)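 Biofilms formed in RPMI 1640 wells were exposed to caspofungin for 48 h and compared with drug-free control wells. Wells were examined in the plate under an inverted light microscope at ×200 and photographed.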

[2] = test system: Candida albicans; assay: Antimicrobial activity against Candida albicans BR-A4 grown as planktonic cell after 48 hrs by XTT reduction assay; format: functional
Outline: (§2)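 Planktonic broth microdilution followed CLSI M27-A2, with caspofungin dissolved in water. After 48 h, XTT-menadione was added to the wells and plates were kept 1 h at 35°C in the dark. Plates were then centrifuged and supernatant A490 was read. MIC was the lowest concentration giving a 50% decrease in metabolic activity versus drug-free control. Paradoxical growth was defined as ≥20% of control activity above the MIC.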

[3] = test system: Candida orthopsilosis; assay: Antimicrobial activity against Candida orthopsilosis BR-A36 grown as planktonic cell assessed as paradoxical growth after 48 hrs by XTT reduction assay; format: functional, organism-based
Outline: (§3)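 Planktonic cells were tested by CLSI M27-A2 broth microdilution with caspofungin in water, incubated 48 h. XTT-menadione was added to each well, plates were held 1 h at 35°C in the dark and centrifuged, and supernatant absorbance was read at 490 nm. MIC was defined as 50% decrease in metabolic activity versus drug-free control. PG was defined as ≥20% of control activity at concentrations above MIC.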

[4] = test system: Candida albicans; assay: Antimicrobial activity against Candida albicans BR-A7 grown as biofilm assessed as concentration producing paradoxical growth after 48 hrs by XTT reduction assay; format: functional
Outline: (§4)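 Sabouraud-grown cells were shaken overnight (18 h, 120 rpm, 35°C) in RPMI 1640 with MOPS at pH 7.0, then washed and set at ~1 × 10^7 cells/ml. Attachment lasted 1.5 h at 37°C, and growth ran 24 h before challenge. Caspofungin was added in RPMI at 2–1,024 μg/ml (10 doublings) for 48 h at 35°C with shaking. XTT-menadione was read at 490 nm after 1 h at 35°C in the dark, with blank wells subtracted. MIC was taken as 50% reduction versus drug-free wells, and PG as >50% of control above MIC. Assays were run in duplicate.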

[5] = test system: Candida parapsilosis; assay: Antimicrobial activity against Candida parapsilosis BR-A29 grown as biofilm assessed as concentration producing paradoxical growth after 48 hrs by XTT reduction assay; format: functional
Outline: (§5)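 Clinical isolates were grown overnight (18 h, 35°C, 120 rpm) in RPMI 1640 with MOPS, pH 7.0, then washed and set to ~1 × 10^7 cells/ml. Cells attached for 1.5 h at 37°C, 75 rpm, then biofilms grew 24 h. Caspofungin was given as doubling dilutions of 2–1,024 μg/ml for 48 h at 35°C, 75 rpm. Read-out was XTT-menadione in PBS, 1 h at 35°C in the dark, A490, cell-free blank subtracted. MIC was a 50% drop in activity versus drug-free; PG was >50% of control above MIC. Run in duplicate.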

[6] = test system: Candida tropicalis; assay: Antimicrobial activity against Candida tropicalis BR-A9 grown as biofilm after 48 hrs by XTT reduction assay; format: functional
Outline: (§6)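 Isolates were grown on Sabouraud agar (30°C, 24 h), then overnight in RPMI 1640 with MOPS, pH 7.0, at 35°C with shaking. Cells were washed and set to ~1 × 10^7 cells/ml, attached 1.5 h at 37°C, and grown 24 h. Biofilms were then exposed to caspofungin in 10 twofold dilutions (2–1,024 μg/ml) for 48 h at 35°C with shaking. Read-out was XTT-menadione, 1 h, 35°C, dark, A490, cell-free blank subtracted. MIC was the 50% drop in activity versus drug-free control. Tested in duplicate.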

[7] = test system: Candida tropicalis; assay: Antimicrobial activity against Candida tropicalis BR-A8 grown as planktonic cell assessed as concentration producing paradoxical growth after 48 hrs by XTT reduction assay; format: functional
Outline: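 Planktonic broth microdilution followed CLSI M27-A2, with caspofungin dissolved in water. After 48 h, XTT-menadione was added to each well and plates were incubated 1 h at 35°C in the dark. Cells were pelleted by centrifugation and the supernatant was read at 490 nm. MIC was the lowest concentration giving a 50% drop in metabolic activity versus the drug-free control. PG was ≥20% of drug-free activity above the MIC.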

[8] = test system: Candida albicans; assay: Antimicrobial activity against Candida albicans BR-A2 grown as biofilm after 48 hrs by XTT reduction assay; format: functional; outline: as §6
[9] = test system: Candida metapsilosis; assay: Antimicrobial activity against Candida metapsilosis BR-A41 grown as biofilm assessed as concentration producing paradoxical growth after 48 hrs by XTT reduction assay; format: functional; outline: as §4
[10] = test system: Candida parapsilosis; assay: Antimicrobial activity against Candida parapsilosis BR-A31 grown as planktonic cell after 48 hrs by XTT reduction assay; format: functional; settings: Lodderomyces parapsilosis; outline: as §2
[11] = test system: Candida metapsilosis; assay: Antimicrobial activity against Candida metapsilosis BR-A40 grown as biofilm after 48 hrs by XTT reduction assay; format: functional; settings: Lodderomyces metapsilosis; outline: as §4
[12] = test system: Candida parapsilosis; assay: Effect on morphology in Candida parapsilosis grown as planktonic cells assessed as rounding and clumping at 16 ug/ml after 48 hrs; format: functional, organism-based
Outline: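 Clinical isolates were tested by CLSI M27-A2 broth microdilution with caspofungin dissolved in sterile water. After 48 h incubation, cells were taken from drug-containing and drug-free control wells. They were examined by light microscopy at ×400 for hyphae or pseudohyphae, rounding or clumping, and enlarged globose cells.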

[13] = test system: Candida parapsilosis; assay: Antimicrobial activity against Candida parapsilosis BR-A30 grown as planktonic cell after 48 hrs by XTT reduction assay; format: functional; settings: Lodderomyces parapsilosis; outline: as §2
[14] = test system: Candida orthopsilosis; assay: Effect on morphology in Candida orthopsilosis grown as planktonic cells assessed as rounding and clumping at 64 ug/ml after 48 hrs; format: functional, organism-based
Outline: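 Cells were taken from caspofungin-containing and drug-free wells of the planktonic broth microdilution test after 48 h. They were examined by light microscopy at ×400.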

[15] = test system: Candida albicans; assay: Effect on morphology in Candida albicans grown as biofilm assessed as inhibition of hyphae and pseudohyphae at 32 ug/ml after 48 hrs; format: functional, organism-based; outline: as §1
[16] = test system: Candida orthopsilosis; assay: Antimicrobial activity against Candida orthopsilosis BR-A35 grown as planktonic cell assessed as paradoxical growth after 48 hrs by XTT reduction assay; format: functional, organism-based; outline: as §3
[17] = test system: Candida metapsilosis; assay: Antimicrobial activity against Candida metapsilosis BR-A40 grown as planktonic cell assessed as paradoxical growth after 48 hrs by XTT reduction assay; format: functional, organism-based; outline: as §3
[18] = test system: Candida parapsilosis; assay: Antimicrobial activity against Candida parapsilosis BR-A28 grown as biofilm after 48 hrs by XTT reduction assay; format: functional; settings: Lodderomyces parapsilosis; outline: as §6
[19] = test system: Candida orthopsilosis; assay: Antimicrobial activity against Candida orthopsilosis BR-A33 grown as planktonic cell after 48 hrs by XTT reduction assay; format: functional; settings: Lodderomyces orthopsilosis; outline: as §3
[20] = test system: Candida parapsilosis; assay: Antimicrobial activity against Candida parapsilosis BR-A27 grown as planktonic cell after 48 hrs by XTT reduction assay; format: functional; settings: Lodderomyces parapsilosis; outline: as §2
[21] = test system: Candida tropicalis; assay: Antimicrobial activity against Candida tropicalis BR-A18 grown as biofilm assessed as paradoxical growth after 48 hrs by XTT reduction assay; format: functional, organism-based; outline: as §5
[22] = test system: Candida tropicalis; assay: Antimicrobial activity against Candida tropicalis BR-A18 grown as biofilm after 48 hrs by XTT reduction assay; format: functional; outline: as §5
[23] = test system: Candida orthopsilosis; assay: Antimicrobial activity against Candida orthopsilosis BR-A39 grown as planktonic cell after 48 hrs by XTT reduction assay; format: functional; settings: Lodderomyces orthopsilosis; outline: as §2
[24] = test system: Candida orthopsilosis; assay: Antimicrobial activity against Candida orthopsilosis BR-A38 grown as biofilm after 48 hrs by XTT reduction assay; format: functional; settings: Lodderomyces orthopsilosis; outline: as §4
[25] = test system: Candida metapsilosis; assay: Antimicrobial activity against Candida metapsilosis BR-A40 grown as planktonic cell after 48 hrs by XTT reduction assay; format: functional; settings: Lodderomyces metapsilosis; outline: as §3

With CC[C@H](C)C[C@H](C)CCCCCCCCC(=O)N[C@H]1C[C@@H](O)[C@@H](NCCN)NC(=O)[C@@H]2[C@@H](O)CCN2C(=O)[C@H]([C@H](O)CCN)NC(=O)[C@H]([C@H](O)[C@@H](O)c2ccc(O)cc2)NC(=O)[C@@H]2C[C@@H](O)CN2C(=O)[C@H]([C@@H](C)O)NC1=O [CASPOFUNGIN] the Activity [1] was “Active”, the MIC [2] was 0.5 µg/mL (≈ 0.457 µM) and the Activity [3] was “inactive”. It also gave an Activity [4] of 16 µg/mL, an Activity [5] of 16 µg/mL and an MIC [6] of 2 µg/mL (≈ 1.83 µM). For the same compound, the Activity [7] was 8 µg/mL, the MIC [8] was 2 µg/mL (≈ 1.83 µM) and the Activity [9] was 16 µg/mL. The MIC [10] was 2 µg/mL (≈ 1.83 µM), the MIC [11] was 2 µg/mL (≈ 1.83 µM) and the Activity [12] was “Active”. For the same compound, the MIC [13] was 2 µg/mL (≈ 1.83 µM), the Activity [14] was “Active” and the Activity [15] was “Active”. For the same compound, the Activity [16] was “inactive”, the Activity [17] was “inactive” and the MIC [18] was 2 µg/mL (≈ 1.83 µM). For the same compound, the MIC [19] was 1 µg/mL (≈ 0.915 µM), the MIC [20] was 2 µg/mL (≈ 1.83 µM) and the Activity [21] was “Active”. It also gave an MIC [22] of 128 µg/mL (≈ 117 µM), an MIC [23] of 2 µg/mL (≈ 1.83 µM) and an MIC [24] of 512 µg/mL (≈ 468 µM). The MIC [25] was 1 µg/mL (≈ 0.915 µM).
